Assay outcomes (PubChem BioAssay)
Only some compounds are listed: those with a hit (about 2.5% of all), similar ones and a draw of the others.
SENP6 inh: blocks the human protease SENP6; Recombinant SENP6 catalytic domain, aminoluciferin luminescence; AID 2599; inhibition, % at 10 µM; Q9GZR1; 1.8% of 330,000 active;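 active means inhibition above about 50% at the single tested dose, limit read from the data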;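 further: plate controls were DMSO wells with enzyme for no effect and DMSO wells lacking enzyme for full effect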
SENP8 block-1: inhibitors of human SENP8 protease; recombinant SENP8, Nedd8 substrate fluorescence; 0.64% of 360,000 active; Q96LD8; inhibition, % at 20 µM; in the data active means inhibition mostly above about 40%, no sharp cut-off; inactive means mostly below about 27%
Target sequence (Q96LD8 whole entry, looked up): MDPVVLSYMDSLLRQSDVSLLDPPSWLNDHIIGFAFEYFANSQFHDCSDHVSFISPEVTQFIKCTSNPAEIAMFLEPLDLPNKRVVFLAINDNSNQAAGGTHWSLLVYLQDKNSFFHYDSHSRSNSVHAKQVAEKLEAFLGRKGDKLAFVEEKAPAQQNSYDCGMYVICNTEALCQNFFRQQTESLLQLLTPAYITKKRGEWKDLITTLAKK
SENP8 block-2: inhibitors of human SENP8 protease. Q96LD8. purified SENP8, Z-RLRGG-aminoluciferin cleavage, luminescence. inhibition, % at 10 µM. 1.2% of 330,000 active. AID 2540; in the data active means inhibition above about 50%
SENP1 inh: inhibitors of human SENP1 SUMO protease catalytic domain; AID 624204; Q9P0U3; inhibition, % at 10 µM; recombinant SENP1 catalytic domain, CyPet-SUMO1-YPet FRET cleavage; 0.21% of 360,000 active;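 active means inhibition at least 30% at 10 µM, raw YFP signal under a set limit, fluorescence ratio 0.5 to 1.5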;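 further: 0% = enzyme with DMSO and 100% = no enzyme wells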
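Material: hSENP1 catalytic domain, recombinant; medium: Tris pH 8 with BME, BSA, NP40 and catalase; compound: single concentration of 10 µM compound, 0.5% DMSO final; technique: FRET read of cyan and yellow fluorescence; timing: 50 min enzyme reaction, room temperature, light-protected; reagent: SFCypet-SUMO1-SFYpet substrate at 25 nM; control set: no-enzyme low, enzyme-DMSO high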
SENP7 inh: blocks the human protease SENP7; AID 434973; inhibition, % at 5 µM; Q9BQF6; recombinant SENP7, Z-RLRGG-aminoluciferin luminescence, 40 min; 1.5% of 330,000 active;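 active means inhibition above about 50% at the single test dose, limit read from the data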;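 further: plate controls were DMSO with enzyme for no effect and no enzyme buffer wells for full effect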
Target sequence (Q9BQF6 706-1050 limits assumed): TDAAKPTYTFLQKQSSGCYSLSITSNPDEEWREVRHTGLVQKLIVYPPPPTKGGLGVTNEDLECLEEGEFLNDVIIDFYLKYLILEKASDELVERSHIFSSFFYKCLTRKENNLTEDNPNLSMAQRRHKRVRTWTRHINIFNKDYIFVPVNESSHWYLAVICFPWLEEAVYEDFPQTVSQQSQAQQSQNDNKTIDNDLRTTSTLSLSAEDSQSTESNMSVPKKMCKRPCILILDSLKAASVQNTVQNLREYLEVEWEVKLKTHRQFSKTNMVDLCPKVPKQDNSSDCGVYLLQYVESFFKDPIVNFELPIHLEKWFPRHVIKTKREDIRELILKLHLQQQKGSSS
* = called active by the depositor; x = no result shown.

SMILES	SENP6 inh	SENP8 block-1	SENP8 block-2	SENP1 inh	SENP7 inh
Cc1nc2ccccc2c(=O)n1/N=C/c1ccc(O)cc1O	-9	-9	-6	-14	9
O=[N+]([O-])c1ccccc1NCCOc1ccccc1	82*	16	60*	1	73*
CC(=O)Nc1ccc(-c2csc(Nc3cc(C)ccn3)n2)cc1	2	15	-13	4	-2
Cc1[nH]n(-c2ccc([N+](=O)[O-])cc2)c(=O)c1C=NCCc1c[nH]c2ccccc12	39	20	6	2	17
O=C(N/N=C/c1ccc([N+](=O)[O-])s1)c1ccccc1	50*	34	21	0	15
CC1=NN(c2ccccc2)C(=O)/C1=C\c1cc(C)n(-c2cccnc2)c1C	-6	42*	3	3	-4
COc1ccc(F)cc1S(=O)(=O)Nc1ccc(C)cc1	-22	17	-2	-19	-7
COc1ccccc1NC(=O)c1ccc2nc(C)sc2c1	15	4	-7	-2	3
O=C1C=CC(=O)N1	0	7	11	2	-6
CCOc1cc(/C=C2/C(=N)N3N=C(CC)SC3=NC2=O)ccc1OC(=O)c1ccco1	-5	-3	3	-70	-14
O=C(NCCNC(=O)c1ccco1)c1ccc(F)cc1	3	2	3	1	3
Cc1c(C(=O)N2CCC(C(N)=O)CC2)oc2ccc(Br)cc12	-22	6	-5	-1	1
COc1ccc(N=Nc2cc(OC)c(N)cc2OC)cc1	x	42*	x	6	x
O=c1c(=NNc2ccccc2Cl)c(=O)c2ccccc12	x	40*	x	15	x
COc1ccccc1-c1cc2c(c3c1ccn3C)C1CCC2C1 (stereo unspecified)	x	-163	x	-4	x
CCCCN1C(=O)/C(=C/C=C2/CC(C)(C)CN2C)SC1=S	6	46*	-1	-27	5
COc1cc([N+](=O)[O-])cc(/C=N/NC(=O)c2ccc(C)nc2)c1O	75*	27	58*	-8	77*
CC[C@@]1(O)C(=O)OCc2c1cc1n(c2=O)Cc2cc3c(N)cccc3nc2-1	11	-237	-3	32*	0
CC(C)(C)OC(=O)C[C@@H]1C/C=C\C[C@H](CC(=O)N(CCO)Cc2ccccc2)C(=O)NCCOC1=O	-2	6	-4	-1	2
COc1ccc(NC(=O)c2ocnc2C)cc1OC	-1	12	-16	2	-3
Nc1c(C(=O)N/N=C/c2ccccc2)cnn1-c1ccccc1	67*	0	49	2	51*
O=C(Nc1ccncc1)c1ccc2ccccc2c1	-14	17	-10	1	16
Brc1cc2c(cc1C1Nc3ccccc3C3C=CCC31)OCO2 (stereo unspecified)	-16	40*	-7	16	-7
COc1ccc(OC)c2c1C(=O)c1ccccc1C2=O	14	x	7	x	11
O=C(c1ccc2c3n(nc2c1)-c1ccc(Cl)cc1CO3)N1CCOCC1	12	-23	4	0	-9
SMILES	SENP6 inh	SENP8 block-1	SENP8 block-2	SENP1 inh	SENP7 inh
CC1=NN(c2ccccc2)C(=O)C1	-8	49*	-5	3	-3
Cc1ccc(/C=C2\SC(=S)N(CCC(=O)NNS(=O)(=O)c3ccccc3)C2=O)cc1	-3	59*	4	-3	-3
CCSc1nnc(NC(=O)c2ccccc2)s1	53*	-16	29	0	40
CCC(C)NC(=S)Nc1ccc(C(=O)OC)cc1 (stereo unspecified)	-20	15	4	1	8
COc1cc(Br)cc(/C=C/c2ccc3cccc(O)c3n2)c1O	8	-35	-20	67*	-12
O=C(Nc1ccc(F)cc1)/C(=C1/CCCCCN1)[N+](=O)[O-]	0	14	5	2	7
O=C(CCCc1ccccc1)N=C1SC2CS(=O)(=O)CC2N1c1ccccc1F (stereo unspecified)	-3	21	-4	4	-8
Cc1[nH]n(-c2ccc([N+](=O)[O-])cc2)c(=O)c1C=NCCN1CCN(C(=O)c2ccc(F)cc2)CC1	91*	14	67*	1	90*
CCCOc1ccc(N)cc1N	-4	-44	52*	-18	39
CCC(=O)Nc1ccc2nc(C3CC3)n(Cc3ccc(C(C)(C)C)cc3)c(=O)c2c1	86*	-17	71*	0	91*
COC1=C(Br)C(=O)c2nc(C)ccc2C1=O	x	86*	x	7	x
NC(=O)c1ccsc1NC(=O)CCc1ccccc1	19	12	-4	-7	14
O=C1NCCCC2c3c(cc(Br)c(O)c3Br)OC12N1CCOCC1 (stereo unspecified)	-2	16	-7	1	-3
CC(=O)N(CN1C(=O)c2ccccc2C1=O)c1cccc(C)c1	-10	15	-1	1	-6
CN(Cc1ccncc1)C(=O)[C@@H]1CCCN1C(=O)[C@@H]1CCCN1	x	20	x	0	x
COc1ccc(C(=O)Nc2nnc(SCC(=O)Nc3ccc(NC(C)=O)cc3)s2)c(OC)c1	22	-74	-4	1	47
CCOc1ccc(OCc2ccc(C(=O)N/N=C(\C)c3ccccn3)cc2)cc1	x	4	x	0	x
Cc1ccc(NC(=O)Nc2cccc([N+](=O)[O-])c2)cc1F	-12	4	-15	1	-4
O=C(Cc1ccccc1)NC1(O)C(=O)c2ccccc2C1=O	42	50*	30	2	13
CCCOc1cc(N)ccc1C(=O)OCCN(CC)CC	-12	6	10	1	3
N#C/C(=C(/O)c1ccc2c(c1)OCO2)c1nc2cc(C(F)(F)F)ccc2s1	48	-51	54*	10	5
COc1ccccc1OCC(=O)Nc1cc(S(=O)(=O)N2CCOCC2)ccc1N1CCCCC1	8	-18	1	1	10
Cc1c(N2C(=O)/C(=C\c3ccc(N(C)C)cc3)N(C)C2=S)c(=O)n(-c2ccccc2)n1C	x	34	x	69*	x
N#Cc1cn(N2CCCCC2)c(=O)[nH]c1=O	-3	13	2	0	1
CCSc1nnc(NC(=O)c2ccccc2C)s1	55*	2	36	2	44
SMILES	SENP6 inh	SENP8 block-1	SENP8 block-2	SENP1 inh	SENP7 inh
O=C(c1[nH]c(C(F)(F)F)nc1-c1ccccc1)N1CCN(c2ncccc2C(F)(F)F)CC1	x	16	x	1	x
O=S(=O)(Nc1cc(Sc2ncn[nH]2)c(O)c2ccccc12)c1ccccc1	79*	31	25	3	72*
O=C(O)C1Nc2c(O)cc(Cl)c([N+](=O)[O-])c2C2C=CCC12 (stereo unspecified)	-34	46*	8	15	9
Cc1cc2nc(-c3ccc(SCC(=O)NC(C)C)nc3)[nH]c2cc1C	8	x	1	x	11
CC(=O)OC(C)C1C2=C(C(=O)CC1(C)O)C(=O)c1c(ccc(-c3ccc4c(c3O)C(=O)C3=C(C4=O)C(C(C)OC(C)=O)C(C)(O)CC3=O)c1O)C2=O (stereo unspecified)	x	49*	x	26	x
Cc1c(N/N=C(\C#N)C(=O)c2ccccc2)c(=O)n(-c2ccccc2)n1C	x	40*	x	-5	x
CC(C)c1ccc(S(=O)(=O)/N=C2\C=C(NS(=O)(=O)c3ccccc3)C(=O)c3ccccc32)cc1	x	62*	x	3	x
